Screening data deposited in PubChem by The Scripps Research Institute Molecular Screening Center.
The list is not random: actives were taken first. Their share in the collection is about 2%.
MBD2 DNA inh: inhibitors of MBD2 binding to methylated DNA, primary screen, biochemical, TR-FRET, DNA-binding domain, human; inhibition, % at 4.4 µM; hit rate 0.31% among 370,000; MBD2 binding to methylated oligonucleotide; in the data active = inhibition above about 13%
TDP2 inh: human TDP2 enzyme inhibitors, primary screen, biochemical, epi absorbance, recombinant enzyme; Tyrosyl-DNA phosphodiesterase 2 (Homo sapiens), O95551; hit rate 0.34% among 370,000; inhibition, % at 12.8 µM; T5PNP hydrolysis, p-nitrophenol absorbance 415 nm;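 active = inhibition above the mean of all tested compounds plus 3 SD, set per campaign, cut at about 25% in these data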
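Incubation: 2 h at 37 °C; Test system: recombinant human TDP2; Quantity: enzyme 120 nM; Read-out basis: percent inhibition; Medium: 50 mM Tris-HCl pH 7.5 with Mg2+, KCl, DTT, BSA; Repeats: single replicate; Compound: 12.8 µM single point, 1% DMSO; Signal: epi absorbance; Reagent: 5 mM T5PNP chromogenic substrate; Benchmarks: no-enzyme high, DMSO-plus-enzyme low.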
ASAP1 inh: inhibitors of human ASAP1 ArfGAP activity, primary screen, biochemical, fluorescence polarization. Arf-GAP with SH3 domain, ANK repeat and PH domain-containing protein 1 (Homo sapiens), …. ASAP1-stimulated ARF1 GTP hydrolysis, GDP FP detection. inhibition, % at 16.5 µM. hit rate 0.19% among 360,000; in the data active = inhibition above about 25%
Target sequence (Q9ULH1 325-724 limits assumed): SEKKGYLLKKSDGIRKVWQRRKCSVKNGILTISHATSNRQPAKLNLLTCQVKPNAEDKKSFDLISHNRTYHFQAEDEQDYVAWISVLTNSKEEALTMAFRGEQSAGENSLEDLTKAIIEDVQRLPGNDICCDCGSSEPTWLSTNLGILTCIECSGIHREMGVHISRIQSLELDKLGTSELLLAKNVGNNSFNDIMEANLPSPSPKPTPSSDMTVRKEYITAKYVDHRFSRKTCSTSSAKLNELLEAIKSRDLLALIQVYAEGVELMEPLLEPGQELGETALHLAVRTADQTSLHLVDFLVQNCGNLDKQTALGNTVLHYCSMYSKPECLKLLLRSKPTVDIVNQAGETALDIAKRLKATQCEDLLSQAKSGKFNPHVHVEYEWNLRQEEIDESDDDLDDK
LEDGF integ inh: blockers of LEDGF/p75-dependent integrase strand transfer – biochemical, TR-FRET, high throughput, primary screen; HIV-1 integrase (with human LEDGF/p75); hit rate 0.64% among 370,000; inhibition, % at 3.7 µM; TR-FRET IN-LEDGF/p75 DNA integration, Eu/Cy5;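 active = inhibition above the screen-wide mean plus 3 SD, cut at about 13% in these data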;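 note: signal is the Cy5 over europium emission ratio at 671 and 618 nm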
ARFGAP1 inhibitor: inhibitors of rat ARFGAP1 GAP activity, primary screen, biochemical, fluorescence polarization, GDP tracer | inhibition, % at 16.5 µM | hit rate 0.26% among 360,000 | Arfgap1-stimulated ARF1 GTP hydrolysis, GDP FP detection;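 active = inhibition above a per-plate limit, mean inhibition of low control wells plus 3 SD, cut at about 25% in these data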
Target sequence (Q62848 1-136 limits assumed): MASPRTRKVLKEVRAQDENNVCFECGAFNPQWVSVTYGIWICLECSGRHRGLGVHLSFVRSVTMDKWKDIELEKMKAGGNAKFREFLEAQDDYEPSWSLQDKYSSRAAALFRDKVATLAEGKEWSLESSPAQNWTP
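system = rat Arfgap1 catalytic domain, aa 1-136 | technique = FP, GDP Alexa 633 tracer displaced from anti-GDP antibody, 620/688 nm | compound = one concentration, 16.5 µM, DMSO 1.26% | medium = HEPES-based buffer, pH 7.5 | timing = compound-enzyme preincubation 20 min, reaction 120 min, detection 60 min, 25 °C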
UHRF1 MBD2 ctr: UHRF1 methylated DNA binding inhibitors, primary screen, counter-screen for MBD2 inhibitor project, biochemical, TR-FRET, human UHRF1, single concentration; inhibition, % at 4.4 µM; hit rate 0.75% among 370,000; E3 ubiquitin-protein ligase UHRF1 (Homo sapiens), Q96T88; UHRF1 binding to methylated oligo;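 note: UHRF1 SRA domain binding a hemimethylated CpG hairpin DNA probe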
UHRF1 ctr MBD2: UHRF1 methylated DNA binding inhibitors, counter-screen for MBD2 inhibitor project, biochemical, TR-FRET, human UHRF1; inhibition, % at 4.4 µM; hit rate 25% among 1,000; shares compounds with MBD2 DNA inh; AID 720530, 2013; UHRF1 binding to methylated oligonucleotide;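 note: UHRF1 SRA domain binding a labeled hemimethylated CpG hairpin DNA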
MBD2 DBD conf: inhibitors of MBD2 binding to methylated DNA, confirmation, biochemical, TR-FRET, DNA-binding domain, human; hit rate 26% among 1,000; AID 720531, 2013; inhibition, % at 4.4 µM; shares compounds with MBD2 DNA inh; TR-FRET MBD2-DBD binding to methylated oligonucleotide; in the data active = inhibition above about 14%
Each line names hits and unclear results; the compound was inactive in the other large screens (follow-up assays come after a bar, where shown). Cut-off read from the data, not from the text of the source, unless noted: active = inhibition above about 21%; inactive = the rest.

O=C(Nc1ccc2c(c1)OCO2)c1cccs1	MBD2 DNA inh 40 | UHRF1 ctr MBD2 inactive | MBD2 DBD conf inactive
C=CCOc1ccc(/C=C2\SC(=S)N(NS(=O)(=O)c3ccc(C)cc3)C2=O)cc1	MBD2 DNA inh 14, UHRF1 MBD2 ctr 23 | UHRF1 ctr MBD2 inactive | MBD2 DBD conf inactive
c1ccc(-c2csc3ncnc(N4CCN(Cc5ccc6c(c5)OCO6)CC4)c23)cc1	none
CN1CCCN(C(=O)C2CCN(c3ncnc4c3sc3cccc(F)c34)CC2)CC1	none (no result: ASAP1 inh, ARFGAP1 inhibitor)
CN(Cc1cn(Cc2cccc(Cl)c2)nn1)C1CN(Cc2cn(Cc3cccc(Cl)c3)nn2)S(=O)(=O)C1 (centres undefined)	MBD2 DNA inh 14.4 | UHRF1 ctr MBD2 inactive | MBD2 DBD conf inactive
N[C@H](C(=O)N[C@@H](Cc1ccccc1)C(=O)N1CCC2CCN(S(=O)(=O)c3ccccc3)CC21)c1ccccc1 (some centres undefined)	none (no result: ASAP1 inh, ARFGAP1 inhibitor)
N#CCC[C@H]1CC[C@]2(CCCN(c3ccccc3)C2)O1	none (no result: ASAP1 inh, ARFGAP1 inhibitor)
CSc1ccc(CN(C)CC(=O)NC(C)c2ccccc2)cc1 (centres undefined)	MBD2 DNA inh 18.6 | UHRF1 ctr MBD2 inactive | MBD2 DBD conf inactive
Cc1ccc2c(c1)C(CS(=O)(=O)NCc1ccc(F)cc1)NC2 (centres undefined)	none (no result: ASAP1 inh, ARFGAP1 inhibitor)
CCC(C)NC(=O)CSc1nc2ccccc2c(=O)n1CCCN1CCCCC1 (centres undefined)	MBD2 DNA inh 14 | UHRF1 ctr MBD2 inactive | MBD2 DBD conf inactive
C=CCN1[C@H](CO)[C@H](c2ccc(C#CC3(O)CCCC3)cc2)[C@@H]1C#N	MBD2 DNA inh 14 (no result: ASAP1 inh, ARFGAP1 inhibitor) | UHRF1 ctr MBD2 inactive | MBD2 DBD conf inactive
O=C(CCCCn1c(=O)c2ccccc2n(Cc2ccccc2)c1=O)NC1CCN(Cc2ccccc2)CC1	MBD2 DNA inh 13, UHRF1 MBD2 ctr 27 | UHRF1 ctr MBD2 inactive | MBD2 DBD conf inactive
O=C1/C(=C/c2ccccc2)SC(=S)N1C1CCS(=O)(=O)C1 (centres undefined)	none
Cc1coc2c1c(C)cc1oc(=O)c(CC(=O)NCC(=O)NCC(=O)O)c(C)c12	none
CC1=CC2=NC(=O)/C(=C/c3cccs3)C(=N)N2O1	none
O=C(Cc1ccc(-n2cccc2)cc1)NC1CCCCC1	none
COc1ccc2sc(-c3ccccc3OC)c(C#CCCO)c2c1	MBD2 DNA inh 14.7 | UHRF1 ctr MBD2 inactive | MBD2 DBD conf inactive
O=C(CN(Cc1ccc(F)cc1)C(=O)c1csnn1)NCc1ccccc1	none
COC(=O)C1CN(Cc2cn(Cc3ccc(Cl)cc3)nn2)CCS(=O)(=O)N1Cc1ccc(OC)cc1 (centres undefined)	none (no result: ASAP1 inh, ARFGAP1 inhibitor)
C/C(=N\NC(=O)c1nc2ccccn2c1C)c1cccc([N+](=O)[O-])c1	MBD2 DNA inh 57.8 | UHRF1 ctr MBD2 inactive | MBD2 DBD conf inactive
O=C(O)c1ccc2c(c1)C(=O)/C(=C\c1ccco1)C2=O	MBD2 DNA inh 28.5, LEDGF integ inh 79.4, UHRF1 MBD2 ctr 88.0 | UHRF1 ctr MBD2 38.1 | MBD2 DBD conf inactive
O=C(Nc1ncc2c(n1)CC(c1cccc(Cl)c1)CC2=O)c1ccco1 (centres undefined)	MBD2 DNA inh 52, UHRF1 MBD2 ctr 86 | UHRF1 ctr MBD2 inactive | MBD2 DBD conf inactive
O=C(Cn1nc(-c2ccccc2Cl)ccc1=O)Nc1ccccc1-c1ccccc1	MBD2 DNA inh 43.0 | UHRF1 ctr MBD2 inactive | MBD2 DBD conf inactive
O=C(NCC(c1cccs1)N1CCOCC1)c1cn(-c2ccccc2)nc1-c1ccc(Cl)cc1 (centres undefined)	MBD2 DNA inh 14 | UHRF1 ctr MBD2 inactive | MBD2 DBD conf inactive
COC(=O)c1cc(-c2cccc(OCc3ccccc3)c2)c(=O)n2c1CCC2	none (no result: ASAP1 inh, ARFGAP1 inhibitor)
COc1ccc2nc(C)cc(Nc3ccc(N4CCN(C)CC4)cc3)c2c1	MBD2 DNA inh 56, UHRF1 MBD2 ctr 54 | UHRF1 ctr MBD2 49 | MBD2 DBD conf 51
COc1ccc(CNC(=O)c2sc(=O)n(Cc3ccc(C)cc3)c2C)cc1OC	none
Cc1ccc(-c2c(C)c(-c3ccc(F)cc3)nc(N)c2C#N)o1	MBD2 DNA inh 18.6 | UHRF1 ctr MBD2 inactive | MBD2 DBD conf inactive
COC(=O)[C@]12C[C@H](CC(=O)NCC3CCCCC3)C(=O)N(Cc3ccccc3)C1=C[C@H](C(C)(C)C)O[C@@H]2C	MBD2 DNA inh 19.6, UHRF1 MBD2 ctr 24.1 | UHRF1 ctr MBD2 inactive | MBD2 DBD conf inactive
CSc1ccc(CNC(=O)C2CCC(=O)N(CCc3ccc(Cl)cc3)C2)cc1 (centres undefined)	none
O=C(CSc1nnc(-c2ccccc2)n1-c1ccccc1)NN=Cc1ccc(-c2ccccc2)cc1	none (no result: ASAP1 inh, ARFGAP1 inhibitor)
Cc1cc(NC(=O)Cc2cccs2)no1	MBD2 DNA inh 16, UHRF1 MBD2 ctr 29 | UHRF1 ctr MBD2 25 | MBD2 DBD conf 19
COc1ccc(Oc2c(Cl)cnn(C3c4ccccc4-c4ccccc43)c2=O)cc1	none (no result: ASAP1 inh, ARFGAP1 inhibitor)
CCOc1ccccc1NC=C1C(=O)OC(C)(C)OC1=O	MBD2 DNA inh 13.4 | UHRF1 ctr MBD2 inactive | MBD2 DBD conf inactive
NC(=O)COC(=O)c1cc(Cl)cc(Cl)c1N	MBD2 DNA inh 32.3 | UHRF1 ctr MBD2 inactive | MBD2 DBD conf inactive
Cc1noc(C)c1-c1ccc(C(=O)NCC2CC2)c2occc12	none
Cc1cc(Br)ccc1NC(=O)CNC(=O)c1cnn(C)c1	MBD2 DNA inh 18.3 | UHRF1 ctr MBD2 inactive | MBD2 DBD conf inactive
Cc1c2cnn(CC(=O)Nc3c(F)c(F)cc(F)c3F)c(=O)c2c(C)n1Cc1ccccc1F	MBD2 DNA inh 13.6 | UHRF1 ctr MBD2 inactive | MBD2 DBD conf 29.2
CCOC(=O)[C@H]1[C@H]2COc3ccccc3[C@@H]2N2C(=O)c3ccccc3NC(=O)[C@@]12C	MBD2 DNA inh 17.8 | UHRF1 ctr MBD2 inactive | MBD2 DBD conf inactive
COc1ccc(S(=O)(=O)CCC(=O)N2CCN(c3ccc(C(C)=O)cc3)CC2)cc1	MBD2 DNA inh 18, UHRF1 MBD2 ctr 31 | UHRF1 ctr MBD2 inactive | MBD2 DBD conf inactive
CCOC(=O)C1=C(CSc2nc(-c3ccccc3)ccc2C#N)OC(N)=C(C#N)C1c1cccnc1 (centres undefined)	none
